We go through 53 compounds from ChEMBL document CHEMBL4038327, “Inhibitory Kappa B Kinase α (IKKα) Inhibitors That Recapitulate Their Selectivity in Cells against Isoform-Related Biomarkers” (J Med Chem, 2017).

pKi: −log10 of the molar value. Bounds are passed on as bounds.

Assay [1] concerns the target T1, Inhibitor of nuclear factor kappa-B kinase subunit beta (Homo sapiens, UniProt O14920).
T1 sequence (O14920 whole entry): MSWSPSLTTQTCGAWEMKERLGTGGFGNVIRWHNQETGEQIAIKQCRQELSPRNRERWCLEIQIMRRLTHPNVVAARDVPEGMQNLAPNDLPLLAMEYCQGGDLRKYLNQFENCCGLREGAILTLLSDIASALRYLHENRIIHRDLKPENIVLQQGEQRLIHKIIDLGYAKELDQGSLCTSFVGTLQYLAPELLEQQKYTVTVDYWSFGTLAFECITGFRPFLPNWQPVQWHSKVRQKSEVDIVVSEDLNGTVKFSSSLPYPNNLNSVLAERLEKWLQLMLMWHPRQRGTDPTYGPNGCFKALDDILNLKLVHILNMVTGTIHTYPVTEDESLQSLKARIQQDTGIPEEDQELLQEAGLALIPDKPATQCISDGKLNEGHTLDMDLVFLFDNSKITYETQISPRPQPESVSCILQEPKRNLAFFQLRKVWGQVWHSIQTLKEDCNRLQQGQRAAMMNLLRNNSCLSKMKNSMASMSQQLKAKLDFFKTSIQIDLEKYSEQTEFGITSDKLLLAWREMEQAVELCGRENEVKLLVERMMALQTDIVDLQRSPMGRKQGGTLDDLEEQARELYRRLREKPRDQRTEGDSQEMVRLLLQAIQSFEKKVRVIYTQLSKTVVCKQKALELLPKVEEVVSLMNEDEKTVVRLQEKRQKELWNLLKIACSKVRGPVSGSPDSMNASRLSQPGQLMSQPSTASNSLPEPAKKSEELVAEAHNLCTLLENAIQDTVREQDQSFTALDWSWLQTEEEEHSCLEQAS
The assay can be described thus: Inhibition of recombinant full length human IKKbeta expressed in baculovirus infected sf9 insect cells using biotinylated IkBalpha as substrate after 60 mins by DELFIA. In a few lines:
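Recombinant IKKβ (37 nM) was incubated with biotinylated IκB-α (Ser32) peptide (0.375 μM) and 40 μM ATP in Tris-HCl pH 7.5 with MgCl2, EDTA, DTT and BSA for 60 min at 30 °C. The reaction was quenched with EDTA and captured on streptavidin. Detection used anti-phospho-IκBα (Ser32/36) mAb plus Eu-anti-mouse IgG, read by time-resolved fluorescence (340/615 nm). Apparent Ki was obtained via Cheng–Prusoff, n=3.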

The target of assay [2] is T2, Inhibitor of nuclear factor kappa-B kinase subunit alpha (Homo sapiens, UniProt O15111).
T2 sequence (O15111 whole entry): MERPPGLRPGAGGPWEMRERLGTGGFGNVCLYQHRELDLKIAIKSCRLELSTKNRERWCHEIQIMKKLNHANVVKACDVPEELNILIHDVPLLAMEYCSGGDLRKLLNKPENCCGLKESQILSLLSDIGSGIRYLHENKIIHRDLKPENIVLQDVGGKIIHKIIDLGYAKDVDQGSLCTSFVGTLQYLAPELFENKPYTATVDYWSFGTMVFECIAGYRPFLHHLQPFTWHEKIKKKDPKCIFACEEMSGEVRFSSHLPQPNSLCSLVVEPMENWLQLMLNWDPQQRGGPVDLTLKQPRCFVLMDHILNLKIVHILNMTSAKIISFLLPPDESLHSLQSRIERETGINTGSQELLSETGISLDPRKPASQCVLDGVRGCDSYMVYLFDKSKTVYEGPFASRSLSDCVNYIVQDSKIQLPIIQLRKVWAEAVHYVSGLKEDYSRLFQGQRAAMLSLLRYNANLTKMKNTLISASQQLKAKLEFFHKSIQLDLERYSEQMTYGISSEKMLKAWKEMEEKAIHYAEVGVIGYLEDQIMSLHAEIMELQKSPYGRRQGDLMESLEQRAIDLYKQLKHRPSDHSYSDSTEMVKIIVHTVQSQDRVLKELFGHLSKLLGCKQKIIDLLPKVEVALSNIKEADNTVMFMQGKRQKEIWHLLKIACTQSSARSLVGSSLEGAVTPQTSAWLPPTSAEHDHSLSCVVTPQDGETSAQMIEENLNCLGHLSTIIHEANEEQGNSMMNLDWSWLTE
As to the kind of experiment: Inhibition of recombinant human N-terminal GST-tagged IKKalpha (1 to 745 residues) expressed in baculovirus expression system using biotinylated IkBalpha as substrate after 60 mins by DELFIA.

Take `N#Cc1c[nH]c2nc(N)nc(N3CCOCC3)c12`: the figures for the pKi in assay [1] and in assay [2] were 4.70 and less than 4.52, respectively.
For the compound `N#Cc1c[nH]c2nc(N)nc(-c3cccc(C(N)=O)c3)c12`, the pKi in assay [1] and in assay [2] was less than 4.52 each time.
For `Nc1nc(N[C@H]2CC[C@H](O)CC2)c2cc[nH]c2n1`, the pKi in assay [1] and in assay [2] was less than 4.52 throughout.
For `N#Cc1c[nH]c2ncnc(-c3ccc(S(N)(=O)=O)cc3)c12`, the pKi in assay [1] was less than 4.52; in assay [2] it was 5.68.
The matching figures for `N#Cc1c[nH]c2nc(N)nc(-c3ccccc3C(N)=O)c12`: less than 4.52 and less than 4.52.
For `N#Cc1c[nH]c2nc(N)nc(N3CC[C@H](O)C3)c12`, the pKi in assay [1] was less than 4.52; in assay [2], 5.22.
Turning to `N#Cc1c[nH]c2nc(N)nc(NC3CCCCC3)c12`, the figures for the pKi in assay [1] and in assay [2] were less than 4.52 and 5.74, respectively.
Turning to `N#Cc1c[nH]c2nc(N)nc(-c3ccc(C(N)=O)cc3)c12`, the pKi in assay [1] was less than 4.52; in assay [2] it was 4.80.
For `N#Cc1c[nH]c2nc(N)nc(-c3cccc(CO)c3)c12`, in that order: 5.40 and 5.01.
Consider `N#Cc1c[nH]c2nc(N)nc(Cl)c12`, for which the pKi was less than 4.52 in assay [1] and 5.40 in assay [2].
In the case of `N#Cc1c[nH]c2nc(N)nc(N3CCN(CCO)CC3)c12`, the pKi in assay [1] and in assay [2] was less than 4.52 each time.
Regarding `CNS(=O)(=O)c1ccc(-c2nc(N)nc3[nH]cc(C#N)c23)cc1`, the pKi was 6.40 in assay [1] and 5.77 in assay [2].
As for `N#Cc1c[nH]c2nc(N)nc(-c3ccc(O)cc3)c12`, the results for the pKi in assay [1] and in assay [2] were 4.70 and 5.80, respectively.
As to `CN(c1nc(N)nc2[nH]cc(C#N)c12)C1CCCCC1`, the pKi in assay [1] and in assay [2] was less than 4.52 throughout.
Take `N#Cc1c[nH]c2nc(N)nc(NCCO)c12`: the pKi was less than 4.52 in assay [1] and 5.80 in assay [2].
Consider `N#Cc1c[nH]c2nc(N)nc(-c3cccc(S(N)(=O)=O)c3)c12`, for which the pKi in assay [1] was 5.23; in assay [2] it was 5.28.
The matching figures for `N#Cc1c[nH]c2nc(N)nc(N(CCO)C3CCCCC3)c12`: less than 4.52 and less than 4.52.
For `N#Cc1c[nH]c2nc(N)nc(N3CCC(S(N)(=O)=O)CC3)c12`, in that order: 5.23 and 5.28.
The matching figures for `N#Cc1c[nH]c2nc(N)nc(-c3ccccc3CO)c12`: less than 4.52 and less than 4.52.
`N#Cc1c[nH]c2nc(N)nc(-c3ccccc3F)c12`: the values for the pKi in assay [1] and in assay [2] were less than 4.52 and 5.70, respectively.
As for `N#Cc1c[nH]c2nc(N)nc(N)c12`, the pKi in assay [1] and in assay [2] was less than 4.52 in each case.
Consider `CN1CCN(c2nc(N)nc3[nH]cc(C#N)c23)CC1`, for which the pKi in assay [1] and in assay [2] was less than 4.52 throughout.
Consider `Nc1nc(Cl)c2cc[nH]c2n1`, for which the pKi in assay [1] and in assay [2] was less than 4.52 each time.
Turning to `N#Cc1c[nH]c2nc(N)nc(-c3ccccc3)c12`, the pKi in assay [1] is less than 4.52; in assay [2], 5.77.
Take `N#Cc1c[nH]c2nc(N)nc(N3CCN(c4ccccc4)CC3)c12`: the pKi in assay [1] and in assay [2] was less than 4.52 in each case.
On to `N#Cc1c[nH]c2nc(N)nc(-c3ccccc3O)c12`, for which the pKi is less than 4.52 in assay [1] and 4.82 in assay [2].
Consider `N#Cc1c[nH]c2nc(N)nc(N[C@@H]3C[C@H](O)[C@@H](O)[C@H]3O)c12`, for which the pKi was 5.44 in assay [1] and 6.10 in assay [2].
Turning to `N#Cc1c[nH]c2nc(N)nc(N[C@H]3CC[C@H](O)CC3)c12`, the negative-log Ki (pKi) in assay [1] was less than 4.52; in assay [2], 5.70.
In the case of `CS(=O)(=O)c1ccc(-c2nc(N)nc3[nH]cc(C#N)c23)cc1`, the pKi is 6.52 in assay [1] and 5.62 in assay [2].
As for `Nc1nc(N2CCCCC2)c2cc[nH]c2n1`, the pKi in assay [1] and in assay [2] was less than 4.52 throughout.
`CS(=O)(=O)Nc1ccc(-c2nc(N)nc3[nH]cc(C#N)c23)cc1`: the pKi in assay [1] is 7.00; in assay [2] it was 5.85.
In the case of `N#Cc1c[nH]c2nc(N)nc(NCc3ccccc3)c12`, the pKi in assay [1] is less than 4.52; in assay [2], 5.28.
For `N#Cc1c[nH]c2nc(N)nc(Nc3ccc(C(=O)O)cc3)c12`, in that order: less than 4.52 and less than 4.52.
Consider `N#Cc1c[nH]c2nc(N)nc(Nc3ccc(S(N)(=O)=O)cc3)c12`, for which the pKi was less than 4.52 in assay [1] and 5.00 in assay [2].
Consider `Cc1ccc(NS(=O)(=O)c2ccc(-c3nc(N)nc4[nH]cc(C#N)c34)cc2)cc1`, for which the results for the pKi in assay [1] and in assay [2] were 5.85 and 4.80, respectively.
Consider `NC(=O)c1c[nH]c2nc(N)nc(N[C@H]3CC[C@H](O)CC3)c12`, for which the pKi in assay [1] and in assay [2] was less than 4.52 each time.
`N#Cc1c[nH]c2nc(N)nc(NCC3CC3)c12`: the pKi is less than 4.52 in assay [1] and 4.80 in assay [2].
Consider `N#Cc1c[nH]c2nc(N)nc(N3CCN(CCCO)CC3)c12`, for which the pKi in assay [1] was less than 4.52; in assay [2] it was 4.92.
As to `N#Cc1c[nH]c2nc(N)nc(N3CCCCC3)c12`, the pKi in assay [1] is less than 4.52; in assay [2], 5.28.
The matching figures for `N#Cc1c[nH]c2nc(N)nc(-c3ccc(F)cc3)c12`: less than 4.52 and 5.00.
Consider `N#Cc1c[nH]c2nc(N)nc(N3CCC[C@@H]3CO)c12`, for which the results for the pKi in assay [1] and in assay [2] were less than 4.52 and 5.60, respectively.
Regarding `NS(=O)(=O)c1ccc(-c2ncnc3[nH]ccc23)cc1`, the pKi is 5.60 in assay [1] and 5.82 in assay [2].
Turning to `N#Cc1c[nH]c2nc(N)nc(N3CC[C@@H](O)C3)c12`, the pKi in assay [1] and in assay [2] was less than 4.52 in each case.
As to `Nc1nc(-c2ccc(S(N)(=O)=O)cc2)c2cc[nH]c2n1`, the pKi is 6.21 in assay [1] and 5.54 in assay [2].
Turning to `N#Cc1c[nH]c2nc(N)nc(-c3cccc(F)c3)c12`, the pKi in assay [1] was less than 4.52; in assay [2], 5.11.
As to `N#Cc1c[nH]c2nc(N)nc(N3CCC[C@H]3CO)c12`, the pKi in assay [1] was less than 4.52; in assay [2], 5.51.
The matching figures for `Nc1nc(NC2CCCCC2)c2cc[nH]c2n1`: less than 4.52 and less than 4.52.
In the case of `N#Cc1c[nH]c2nc(N)nc(-c3cccc(O)c3)c12`, the values for the pKi in assay [1] and in assay [2] were 5.42 and 5.62, respectively.
Regarding `N#Cc1c[nH]c2nc(N)nc(Nc3ccccc3)c12`, the results for the pKi in assay [1] and in assay [2] were less than 4.52 and 4.89, respectively.
Regarding `Nc1nc(NC2CCCCC2)c2c(C(F)(F)F)c[nH]c2n1`, the pKi in assay [1] and in assay [2] was less than 4.52 throughout.
For the compound `N#Cc1c[nH]c2nc(N)nc(NCCN3CCOCC3)c12`, the pKi in assay [1] and in assay [2] was less than 4.52 throughout.
For `N#Cc1c[nH]c2nc(N)nc(-c3ccccc3S(N)(=O)=O)c12`, the pKi in assay [1] and in assay [2] was less than 4.52 throughout.
As to `CNc1nc(N)nc2[nH]cc(C#N)c12`, the values for the pKi in assay [1] and in assay [2] were less than 4.52 and 4.89, respectively.
